Experimental data: ChEMBL document CHEMBL4351020, “Application of hydrazino and hydrazido linkers to connect benzenesulfonamides with hydrophilic/phobic tails for targeting the middle region of human carbonic anhydrases active site: Selective inhibitors of hCA IX” (Eur J Med Chem, 2019)

What was measured:
[1] = target: Carbonic anhydrase 2 (Homo sapiens, UniProt P00918); experiment: Inhibition of human recombinant carbonic anhydrase 2 expressed in Escherichia coli by stopped flow CO2 hydration assay
[2] = target: Carbonic anhydrase 9 (Homo sapiens, UniProt Q16790)
[3] = target: Carbonic anhydrase 1 (Homo sapiens, UniProt P00915); experiment: Inhibition of human recombinant carbonic anhydrase 1 expressed in Escherichia coli by stopped flow CO2 hydration assay
Chain of Carbonic anhydrase 1 (P00915 whole entry): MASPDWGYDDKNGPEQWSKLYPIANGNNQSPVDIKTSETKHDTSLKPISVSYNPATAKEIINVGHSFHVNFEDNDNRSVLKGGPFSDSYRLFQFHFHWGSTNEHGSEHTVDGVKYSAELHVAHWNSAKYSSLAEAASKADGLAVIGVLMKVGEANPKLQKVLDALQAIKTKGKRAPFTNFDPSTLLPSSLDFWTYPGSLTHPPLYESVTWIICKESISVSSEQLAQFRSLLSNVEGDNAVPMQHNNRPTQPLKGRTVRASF

[4] = test system: MCF7; experiment: Induction of cell cycle arrest in human MCF7 cells assessed as accumulation at Pre-G1 phase at IC50 after 24 hrs by propidium iodide staining based flow cytometric analysis (reference value: 1.89%); assay type: functional
[5] = test system: MCF7; experiment: Antiproliferative activity against human MCF7 cells measured after 48 hrs under normoxia condition by MTT assay; assay type: functional, cell-based; conditions: MCF7, 48 h
Method in brief: (§1)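 MCF-7 (ATCC) grown in DMEM with 10% heat-inactivated FBS, 1% L-glutamine (2.5 mM), HEPES (10 mM), 50 µg/mL gentamycin, at 37 C, 5% CO2. Hypoxia induced chemically with CoCl2 (100 µM); normoxic cells without it. Viability by MTT colorimetric assay after 48 h exposure; IC50 is the concentration giving 50% growth inhibition relative to untreated controls.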

[6] = test system: MCF7; experiment: Induction of apoptosis in human MCF7 cells assessed as total apoptotic cells by Annexin V-FITC/propidium iodide staining based flow cytometry (reference value: 1.54%); assay type: functional
[7] = test system: MCF7; experiment: Induction of cell cycle arrest in human MCF7 cells assessed as accumulation at G0/G1 phase at IC50 after 24 hrs by propidium iodide staining based flow cytometric analysis (reference value: 56.27%); assay type: functional
[8] = test system: MCF7; experiment: Induction of cell cycle arrest in human MCF7 cells assessed as accumulation at G2/M phase at IC50 after 24 hrs by propidium iodide staining based flow cytometric analysis (reference value: 2.37%); assay type: functional
[9] = test system: MCF7; experiment: Antiproliferative activity against human MCF7 cells measured after 48 hrs under hypoxia condition by MTT assay; assay type: functional, cell-based; conditions: MCF7, 48 h; method in brief: as §1
[10] = test system: MCF7; experiment: Induction of apoptosis in human MCF7 cells assessed as early apoptotic cells by Annexin V-FITC/propidium iodide staining based flow cytometry (reference value: 1.05%); assay type: functional
[11] = test system: MCF7; experiment: Induction of cell cycle arrest in human MCF7 cells assessed as accumulation at S phase at IC50 after 24 hrs by propidium iodide staining based flow cytometric analysis (reference value: 41.36%); assay type: functional
[12] = test system: MCF7; experiment: Induction of apoptosis in human MCF7 cells assessed as late apoptotic cells by Annexin V-FITC/propidium iodide staining based flow cytometry (reference value: 0.49%); assay type: functional
[13] = test system: MCF7; experiment: Induction of apoptosis in human MCF7 cells assessed as necrotic cells by Annexin V-FITC/propidium iodide staining based flow cytometry (reference value: 0.35%); assay type: functional

| SMILES | Ki [1] [nM] | Ki [2] [nM] | Ki [3] [nM] | also measured |
| --- | --- | --- | --- | --- |
| NS(=O)(=O)c1ccc(C(=O)N/N=C/c2ccc(-n3ccnc3)cc2)cc1 | 8.2 | 10.1 | 130 | Activity [4]: 19.36%; IC50 [5]: 3320 nM; Activity [6]: 16.22%; Activity [7]: 36.49%; Activity [8]: 33.85%; IC50 [9]: 8530 nM; Activity [10]: 4.29%; Activity [11]: 29.66%; Activity [12]: 11.93%; Activity [13]: 3.14% |
| NS(=O)(=O)c1ccc(N/N=C/c2ccc(N3CCOCC3)cc2)cc1 | 34.5 | 16.5 | 87.4 | – |
| NS(=O)(=O)c1ccc(C(=O)N/N=C/c2ccc(-n3nnc4ccccc43)cc2)cc1 | 62.3 | 23.7 | 357 | – |
| NS(=O)(=O)c1ccc(N/N=C/c2ccc(N3CCCCC3)cc2)cc1 | 24 | 20.9 | 101 | – |
| NS(=O)(=O)c1ccc(C(=O)N/N=C/c2ccc(N3CCCC3)cc2)cc1 | 12.5 | 3.1 | 347 | – |
| C/C(=N\Nc1ccc(S(N)(=O)=O)cc1)c1ccc(N2CCN(C)CC2)cc1 | 89.5 | 2 | 266 | IC50 [5]: 7720 nM; IC50 [9]: 17300 nM |
| C/C(=N\NC(=O)c1ccc(S(N)(=O)=O)cc1)c1ccc(N2C(=O)c3c(Cl)c(Cl)c(Cl)c(Cl)c3C2=O)cc1 | – | 17.3 | – | – |
| NS(=O)(=O)c1ccc(C(=O)N/N=C/c2ccc(N3CCOCC3)cc2)cc1 | 15.6 | 8.6 | 175 | – |
| NS(=O)(=O)c1ccc(N/N=C/c2ccc(-n3ccnc3)cc2)cc1 | 17.9 | 14.6 | 76.8 | – |
| C/C(=N\Nc1ccc(S(N)(=O)=O)cc1)c1ccc(N2CCOCC2)cc1 | 65.6 | 8.9 | 149 | – |

The remaining molecules from weak to strong by Ki [2], led by results:

| Ki [1] [nM] | Ki [2] [nM] | Ki [3] [nM] | SMILES | also measured |
| --- | --- | --- | --- | --- |
| 94.6 | 46.3 | 240 | NS(=O)(=O)c1ccc(N/N=C/c2ccc(-n3nnc4ccccc43)cc2)cc1 | – |
| 29.9 | 19.4 | 96.2 | NS(=O)(=O)c1ccc(N/N=C/c2ccc(N3CCCC3)cc2)cc1 | – |
| 57.7 | 18.3 | 95.4 | C/C(=N\Nc1ccc(S(N)(=O)=O)cc1)c1ccc(N2CCCC2)cc1 | – |
| 69.2 | 7.2 | 111 | C/C(=N\Nc1ccc(S(N)(=O)=O)cc1)c1ccc(N2CCCCC2)cc1 | – |
| 9.3 | 3.3 | 153 | NS(=O)(=O)c1ccc(C(=O)N/N=C/c2ccc(N3CCCCC3)cc2)cc1 | – |
